Experiment [1] has as its target Mast/stem cell growth factor receptor Kit (Homo sapiens) (UniProt P10721). Description: Reduction in KIT mRNA expression in human GIST882 cells after 24 hrs. In kind it is functional, cell-based. The method in brief:
(§1)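 GIST882 cells (1×10^6) exposed to drug for 24 hr. Total RNA extracted, and 250 ng used for one-step RT-PCR of KIT, MYC, hTERT and N-RAS. Band levels normalized to GAPDH and to untreated control.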

Experiment [2] has as its system Nucleic Acid. Description: Stabilization of human G4-telomeric quadruplex assessed as melting temperature by FRET assay. In kind it is nucleic-acid assay. The method in brief: (§2)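 FRET melting of FAM/TAMRA dual-labelled oligonucleotides, annealed at 90°C in 60 mM K+ cacodylate buffer pH 7.4. Final conditions: 200 nM DNA and 500 nM ligand. Fluorescence read at 0.5°C steps from 30 to 100°C, ramping 1°C/min, with excitation 450–495 nm and emission 515–545 nm. Tm taken as the derivative maximum; ΔTm given relative to ligand-free control.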

The test system of another experiment is HGC-27. The experiment is described as follows: Antiproliferative activity against human HGC27 cells after 96 hrs by SRB assay. In kind it is functional, cell-based. The note with it: HGC-27, 96 h. The method in brief:
(§3)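 Sulforhodamine B assay after 96 hr continuous drug exposure; IC50 in μM taken as the mean of triplicate experiments. GIST882 cells were kept in RPMI 1640 with 15% FBS. HT-29 and MCF-7 were kept in DMEM with 10% FBS, and HGC-27 in MEM with 10% FBS.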
In general terms: The SRB assay estimates cell density from bound dye.

Experiment [3] in a line: Antiproliferative activity against human GIST882 cells after 96 hrs by SRB assay. The note with it: GIST882, 96 h. In kind it is functional, cell-based. The method in brief: as §3
Experiment [4] addresses Mast/stem cell growth factor receptor Kit (Homo sapiens) (UniProt P10721). Description: Reduction in KIT protein expression in human GIST882 cells after 24 hrs by Western blot. In kind it is functional, cell-based. The method in brief: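 GIST882 cells (RPMI 1640 + 15% FBS) exposed 24 hr to 0.5 or 1 µM test compound, or imatinib at 5 and 10 µM. Lysates protein-quantified by Bradford, then electrophoresed and immunoblotted for total KIT, with actin blot as loading control; vehicle-treated cells as reference.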

For a further experiment, the system named is MCF7. The experiment is described as follows: Antiproliferative activity against human MCF7 cells after 96 hrs by SRB assay. To be noted: MCF7, 96 h. In kind it is functional, cell-based. The method in brief:
as §3

The next experiment deals with HT-29. The experiment is described as follows: Antiproliferative activity against human HT-29 cells after 96 hrs by SRB assay. Type of experiment: functional, cell-based. The note with it: HT-29, 96 h. The essentials: as §3
In experiment [5] the test system is Nucleic Acid. The experiment is described as follows: Stabilization of human G4-KIT2 DNA quadruplex assessed as melting temperature by FRET assay. In kind it is nucleic-acid assay. The method in brief: as §2
Experiment [6] has as its system Nucleic Acid. Description: Stabilization of synthetic duplex DNA assessed as melting temperature by FRET assay. Type of experiment: nucleic-acid assay. The essentials: as §2
The subject of experiment [7] is Nucleic Acid. Description: Stabilization of human G4-KIT1 DNA quadruplex assessed as melting temperature by FRET assay. Type of experiment: nucleic-acid assay. The essentials: as §2
The nature of experiment [8]: Cytotoxicity against human GIST48 cells assessed as effect on cell viability after 3 to 6 days by luciferase based luminescence assay. In kind it is functional. The method in brief: (§4)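 CellTiter-Glo luciferase/ATP luminescence viability read-out. Cells plated at 10,000–30,000 per well and grown overnight in serum-containing medium, then dosed for 3 to 6 days alongside a water-solvent control. Signal normalized to control; each point in triplicate. GIST882, GISTT1 and LMS04 were grown in RPMI 1640 with 15% FBS. GIST48 and GIST48B were grown in F10 with 15% FBS, mito+ serum extender and bovine pituitary extract.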

Experiment [9] deals with GIST882. Description: Antiproliferative activity against human GIST882 cells at 0.5 uM after 1 week. Type of experiment: functional, cell-based. The essentials: (§5)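 Long-term proliferation of GIST882 cells under continuous exposure for three weeks at 0.1, 0.25 or 0.5 μM. Growth followed as cumulative population doublings relative to an untreated control arm.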
The subject of a further experiment is GIST48B. The experiment is described as follows: Cytotoxicity against human GIST48B cells assessed as effect on cell viability after 3 to 6 days by luciferase based luminescence assay. In kind it is functional. The method in brief:
as §4

In experiment [10] the test system is GIST882. The experiment is described as follows: Antiproliferative activity against human GIST882 cells at 0.1 uM after 2 weeks. Type of experiment: functional, cell-based. The essentials:
as §5

Experiment [11] concerns the target Telomerase reverse transcriptase (Homo sapiens) (UniProt O14746). The experiment is described as follows: Inhibition of telomerase in human GIST882 cells at 0.5 uM by TRAP-LIG assay. In kind it is cell-based. The method in brief: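 TRAP-LIG assay on GIST882 cells treated for one week. Cell protein extract in CHAPS lysis buffer was elongated with TS primer in TRAP buffer at 30°C for 10 min, then purified. A second PCR with ACX/TS primers ran 35 cycles. Products were run on 12% PAGE and stained with SYBR green. Ladder intensity was normalized to an untreated-protein positive control after negative-control background subtraction.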

The test system of experiment [12] is GIST882. Description: Cytotoxicity against human GIST882 cells assessed as growth inhibition at 0.5 uM after 1 week. In kind it is functional, cell-based. The method in brief:
as §5

Experiment [13] has as its system GIST882. The experiment is described as follows: Cytotoxicity against human GIST882 cells assessed as growth inhibition at 0.25 uM after 1 week. In kind it is functional, cell-based. The method in brief: as §5
Experiment [14] can be described thus: Reduction in N-RAS mRNA expression in human GIST882 cells after 24 hrs. In kind it is functional, cell-based. The essentials:
as §1

The species named for a further experiment is Homo sapiens. The experiment is described as follows: Cytotoxicity against human LMSO4 cells assessed as effect on cell viability after 3 to 6 days by luciferase based luminescence assay. In kind it is functional. The method in brief: as §4
For experiment [15], the target named is Mast/stem cell growth factor receptor Kit (Homo sapiens) (UniProt P10721). The experiment is described as follows: Reduction in KIT mRNA expression in human GIST882 cells at 1 uM after 24 hrs relative to GAPDH level. In kind it is functional, cell-based. Further details: scale not given: the % may be the effect or the level left. The method in brief:
as §1

The nature of experiment [16]: Reduction in telomerase mRNA expression in human GIST882 cells after 24 hrs. In kind it is functional, cell-based. The method in brief: as §1
Experiment [17] deals with GIST882. The experiment is described as follows: Antiproliferative activity against human GIST882 cells at 0.25 uM after 1 week. In kind it is functional, cell-based. The essentials:
as §5

The target of experiment [18] is Mast/stem cell growth factor receptor Kit (Homo sapiens) (UniProt P10721). The experiment is described as follows: Reduction in KIT protein expression in human GIST882 cells at 1 uM after 24 hrs by Western blot. In kind it is functional, cell-based. The essentials:
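GIST882 cells treated for 24 hr, compound at 0.5 or 1 μM and imatinib at 5 or 10 μM. Lysate protein measured by Bradford, then electrophoresis and immunoblotting for total KIT with an actin loading control.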
(Immunoblotting shows a protein as a band on a membrane.)

Experiment [19] is described as follows: Reduction in MYC mRNA expression in human GIST882 cells after 24 hrs. In kind it is functional, cell-based. Further details: scale not given: the % may be the effect or the level left. The method in brief: as §1
Experiment [20] deals with GIST882. Description: Cytotoxicity against human GIST882 cells assessed as effect on cell viability after 3 to 6 days by luciferase based luminescence assay. Type of experiment: functional. The method in brief:
as §4

Another experiment has as its system GISTT1. Description: Cytotoxicity against human GISTT1 cells assessed as effect on cell viability after 3 to 6 days by luciferase based luminescence assay. In kind it is functional. The method in brief:
as §4

SMILES strings stand for the structures. The source made the active and inactive calls. No cut-off for these calls is given here.

Sequence of Mast/stem cell growth factor receptor Kit (Homo sapiens) (P10721 whole entry): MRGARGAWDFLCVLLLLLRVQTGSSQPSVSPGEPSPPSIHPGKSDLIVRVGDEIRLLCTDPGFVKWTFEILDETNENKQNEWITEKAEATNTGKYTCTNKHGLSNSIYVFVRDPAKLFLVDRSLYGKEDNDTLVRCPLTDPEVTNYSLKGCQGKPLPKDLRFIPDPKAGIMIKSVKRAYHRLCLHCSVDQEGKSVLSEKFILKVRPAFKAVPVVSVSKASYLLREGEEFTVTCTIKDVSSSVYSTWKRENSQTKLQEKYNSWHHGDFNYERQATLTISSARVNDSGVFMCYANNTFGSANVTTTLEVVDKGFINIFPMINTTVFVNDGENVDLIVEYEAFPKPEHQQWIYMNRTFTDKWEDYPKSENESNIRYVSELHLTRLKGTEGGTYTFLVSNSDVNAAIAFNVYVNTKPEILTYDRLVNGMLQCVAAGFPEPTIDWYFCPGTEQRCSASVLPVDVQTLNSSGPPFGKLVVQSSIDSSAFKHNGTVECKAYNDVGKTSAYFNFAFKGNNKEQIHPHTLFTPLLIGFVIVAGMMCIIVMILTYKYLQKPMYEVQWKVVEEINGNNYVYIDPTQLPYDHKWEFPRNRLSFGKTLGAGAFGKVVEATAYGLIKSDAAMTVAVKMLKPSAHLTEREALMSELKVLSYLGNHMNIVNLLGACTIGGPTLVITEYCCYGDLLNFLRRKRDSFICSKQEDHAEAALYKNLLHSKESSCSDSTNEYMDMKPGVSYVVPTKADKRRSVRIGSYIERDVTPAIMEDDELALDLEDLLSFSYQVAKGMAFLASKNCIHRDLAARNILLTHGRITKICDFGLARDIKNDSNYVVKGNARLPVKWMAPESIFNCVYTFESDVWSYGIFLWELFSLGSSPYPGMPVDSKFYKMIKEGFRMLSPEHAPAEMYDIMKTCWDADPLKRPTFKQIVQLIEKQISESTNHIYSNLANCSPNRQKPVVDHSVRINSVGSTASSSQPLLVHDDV
Sequence of Telomerase reverse transcriptase (Homo sapiens) (O14746 whole entry): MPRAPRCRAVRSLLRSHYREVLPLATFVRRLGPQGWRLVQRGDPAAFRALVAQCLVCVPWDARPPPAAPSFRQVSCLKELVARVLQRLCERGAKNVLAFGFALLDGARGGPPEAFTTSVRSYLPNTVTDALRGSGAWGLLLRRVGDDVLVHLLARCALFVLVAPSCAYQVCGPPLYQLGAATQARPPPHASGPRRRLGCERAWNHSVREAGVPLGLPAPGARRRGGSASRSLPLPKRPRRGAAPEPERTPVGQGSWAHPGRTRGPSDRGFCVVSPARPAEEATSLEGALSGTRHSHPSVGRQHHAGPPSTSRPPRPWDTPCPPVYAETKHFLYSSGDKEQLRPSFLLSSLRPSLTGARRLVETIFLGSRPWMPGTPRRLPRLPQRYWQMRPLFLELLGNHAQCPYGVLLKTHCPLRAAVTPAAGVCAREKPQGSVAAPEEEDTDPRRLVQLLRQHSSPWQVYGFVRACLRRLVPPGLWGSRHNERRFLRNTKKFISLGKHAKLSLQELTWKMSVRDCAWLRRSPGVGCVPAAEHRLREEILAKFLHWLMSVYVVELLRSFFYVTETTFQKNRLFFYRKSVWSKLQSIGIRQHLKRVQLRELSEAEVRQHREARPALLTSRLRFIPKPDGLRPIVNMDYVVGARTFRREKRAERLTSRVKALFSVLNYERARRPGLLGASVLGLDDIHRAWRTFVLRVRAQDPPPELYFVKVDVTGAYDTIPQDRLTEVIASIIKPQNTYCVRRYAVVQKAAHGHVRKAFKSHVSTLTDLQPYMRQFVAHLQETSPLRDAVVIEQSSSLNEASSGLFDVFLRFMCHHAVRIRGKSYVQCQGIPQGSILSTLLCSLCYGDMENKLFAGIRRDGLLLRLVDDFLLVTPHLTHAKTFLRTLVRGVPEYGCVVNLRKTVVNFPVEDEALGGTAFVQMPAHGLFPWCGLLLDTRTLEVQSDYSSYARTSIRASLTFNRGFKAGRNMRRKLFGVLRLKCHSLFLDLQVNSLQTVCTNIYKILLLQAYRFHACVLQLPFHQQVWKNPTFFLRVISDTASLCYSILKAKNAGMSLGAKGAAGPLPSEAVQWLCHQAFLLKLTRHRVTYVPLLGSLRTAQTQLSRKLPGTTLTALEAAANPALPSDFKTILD

Turning to `CN(C)c1ccc(Nc2c3ccc(NC(=O)CCN4CCCC4)cc3nc3cc(NC(=O)CCN4CCCC4)ccc23)cc1`, the outcome in experiment [1] and in [4] was inactive. Besides, the ΔTm (usually the shift of the melting midpoint relative to a reference) in the experiment on Nucleic Acid [2] stood at 21.6 °C; in the experiment on Nucleic Acid [5] it was 18.5 °C; in the experiment with Nucleic Acid [6], 7.2 °C; in the experiment with Nucleic Acid [7] it was 6.5 °C. Moreover, the IC50 (in general, the concentration needed to halve the response being measured) in the experiment with HGC-27 is 2.6 µM; in experiment [3], greater than 25 µM; in the experiment on MCF7, 2.2 µM; with HT-29 it was 2.7 µM.

On to `Cc1ccc(NC(=O)c2ccc(CN3CCN(C)CC3)cc2)cc1Nc1nccc(-c2cccnc2)n1` [IMATINIB], for which the result in experiment [1] was inactive. Also, the thermal shift (ΔTm) in the experiment on Nucleic Acid [2] worked out at 0.2 °C; in the experiment with Nucleic Acid [5], 0.2 °C; with Nucleic Acid [6] it was 0.1 °C; in the experiment on Nucleic Acid [7] it was 0.2 °C. For the same molecule, the half-maximal inhibitory concentration (IC50) with HGC-27 is 2.4 µM; in experiment [3], 1.7 µM; in the experiment on MCF7, 11.5 µM; in experiment [8], 18.7 µM; in the experiment with HT-29 it was 0.06 µM.

On to `C[n+]1ccc(-c2c3nc(c(-c4cc[n+](C)cc4)c4ccc([nH]4)c(-c4cc[n+](C)cc4)c4ccc([nH]4)c(-c4cc[n+](C)cc4)c4nc2C=C4)C=C3)cc1` [TMPYP4], for which the outcome in experiment [1] and in experiment [4] was inactive. Besides, the ΔTm in the experiment on Nucleic Acid [2] was 27.8 °C; in the experiment on Nucleic Acid [5], 21.6 °C; in the experiment with Nucleic Acid [6], 8.7 °C; in the experiment on Nucleic Acid [7], 11.1 °C. Further, the IC50 in the experiment on HGC-27 was 2.7 µM; in experiment [3] it was 13.2 µM; in the experiment on MCF7 it was 6.1 µM; with HT-29, 4.5 µM.

On to `O=C1c2cc(NCCN3CCCC3)c3c4c(cc(NCCN5CCCC5)c(c24)C(=O)N1CCN1CCCC1)C(=O)N(CCN1CCCC1)C3=O`, for which the Activity entry in experiment [1] is “Dose-dependent effect”; in experiment [15], 90%; in experiment [19], 25%. Also, the ΔTm in the experiment with Nucleic Acid [2] was determined as 28.7 °C; in the experiment with Nucleic Acid [5], 29 °C; with Nucleic Acid [6], 5.7 °C; with Nucleic Acid [7], 11.2 °C. Further, the outcome (in the experiment on GIST882 [9]; with GIST882 [10]; in experiment [11]; with GIST882 [12]; in the experiment on GIST882 [13]; in [16]) was Active. The outcome (in the experiment with GIST882 [17]; in experiment [18]; in the experiment on GIST882 [20]; in the experiment on GISTT1) was Active. The result (in the experiment with GIST48B; in experiment [14]; in the experiment filed under Homo sapiens) was inactive. The IC50 was determined as 0.04 µM in the experiment on HGC-27; 1.6 µM in experiment [3]; 0.02 µM in the experiment with MCF7; 0.5 µM in experiment [8]; 0.03 µM with HT-29.

Values taken from ChEMBL document CHEMBL1136989, “Targeting human gastrointestinal stromal tumor cells with a quadruplex-binding small molecule” (J Med Chem, 2009).
